# CHRM4 antagonist = human M4 muscarinic receptor antagonists, primary screen, CHO cells, Fluo-8 calcium fluorescence; CHO-hM4 cells, ACh EC80; Muscarinic acetylcholine receptor M4 (Homo sapiens), P08173; actives 0.73% (n = 360,000); inhibition, % at 3 µM;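 active = inhibition above its plate's cutoff, the mean inhibition of sample wells plus 3 SD, cut at about 27% in these data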;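 also: 0% = acetylcholine EC80 with DMSO and 100% = DMSO without agonist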
# CHRM5 agonist = human M5 muscarinic receptor agonists, primary screen, CHO-K1 cells, Fluo-8 calcium fluorescence | Muscarinic acetylcholine receptor M5 (Homo sapiens), P08912 | CHO-K1 hM5 cells; 0% DMSO wells, 100% maximal acetylcholine response | activation, % at 3 µM | actives 0.19% (n = 360,000) | AID 624037, 2012;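 active = activation above the run's mean over test compounds plus 3 SD, cut at about 23% in these data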;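 also: signal is peak over basal fluorescence ratio across the kinetic read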
# Target sequence (P08912 whole entry, looked up): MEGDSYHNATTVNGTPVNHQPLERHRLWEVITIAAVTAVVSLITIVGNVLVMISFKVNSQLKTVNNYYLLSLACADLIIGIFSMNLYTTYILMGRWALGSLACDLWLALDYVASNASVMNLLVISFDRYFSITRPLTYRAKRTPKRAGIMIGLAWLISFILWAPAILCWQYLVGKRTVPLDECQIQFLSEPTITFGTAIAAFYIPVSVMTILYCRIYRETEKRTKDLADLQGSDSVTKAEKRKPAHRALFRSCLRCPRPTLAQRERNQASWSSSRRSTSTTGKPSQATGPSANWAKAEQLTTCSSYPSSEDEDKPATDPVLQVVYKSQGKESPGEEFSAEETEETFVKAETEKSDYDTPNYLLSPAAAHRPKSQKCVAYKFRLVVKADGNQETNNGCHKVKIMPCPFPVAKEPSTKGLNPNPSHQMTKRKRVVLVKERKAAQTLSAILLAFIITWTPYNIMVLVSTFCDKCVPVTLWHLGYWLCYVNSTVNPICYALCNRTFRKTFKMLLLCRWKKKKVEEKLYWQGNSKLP
# M4 PAM = human M4 muscarinic receptor positive allosteric modulators, primary screen, CHO-K1 cells, Fluo-8 calcium fluorescence. Muscarinic acetylcholine receptor M4 (Homo sapiens), P08173. CHO-K1 hM4/Gqi5, ACh EC20; 0% = ACh EC20, 100% = maximal ACh. activation, % at 3 µM. actives 0.4% (n = 360,000);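 active = activation above its plate's cutoff, the mean activation of sample wells plus 3 SD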
# M5 antag = human M5 muscarinic receptor antagonists, primary screen, CHO cells, Fluo-8 calcium fluorescence; CHO-hM5 cells, ACh EC80; inhibition, % at 3 µM; actives 0.59% (n = 360,000); Muscarinic acetylcholine receptor M5 (Homo sapiens), P08912;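 active = inhibition above a per-plate cutoff, the mean of that plate's test compounds plus 3 SD, cut at about 27% in these data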;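 also: 0% = acetylcholine EC80 with DMSO and 100% = DMSO without agonist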
# M4 ag = human M4 muscarinic receptor agonists, primary screen, CHO-K1 cells, Fluo-8 calcium fluorescence; activation, % at 3 µM; actives 0.14% (n = 360,000); CHO-K1 hM4/Gqi5; vehicle 0%, full acetylcholine response 100%; Muscarinic acetylcholine receptor M4 (Homo sapiens), P08173;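 active = activation above the run mean over all test wells plus 3 SD, cut at about 32% in these data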;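 also: peak over basal fluorescence ratio per well then scaled between controls; 0% = DMSO wells and 100% = acetylcholine at EC100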
# CHRM5 PAM = human M5 muscarinic receptor positive allosteric modulators, primary screen, CHO-K1 cells, Fluo-8 calcium fluorescence | Muscarinic acetylcholine receptor M5 (Homo sapiens), P08912 | CHO-K1 hM5, ACh EC20 PAM; 0% = ACh EC20, 100% = ACh EC100 | activation, % at 3 µM | actives 0.3% (n = 360,000);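 active = activation above the run cutoff, the mean activation of all test compounds plus 3 SD, cut at about 18% in these data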
#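 Assay system – human M5 receptor in CHO-K1 cells · Read-out – % activation, ACh-normalized · Technique – Fluo-8 calcium fluorescence · Dosing – single-point, 3 µM nominal · Incubation – Fluo-8 loading 80 min at 37 °C plus 30 min room temperature · Repeats – singlicate, one well per test compound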
# Starred values were filed as active, the others as inactive. Most compounds without a hit are left out; they make up all but 1.9% or so of the library.
SMILES,CHRM4 antagonist,CHRM5 agonist,M4 PAM,M5 antag,M4 ag,CHRM5 PAM
Clc1ccc(OCc2nnc(SCCN3CCCCC3)n2Cc2ccco2)cc1,58*,-7,-27,12,1,-17
Cc1nc2ccccn2c1-c1csc(Nc2cccc(O)c2)n1,-2,3,-11,6,13,-14
O=C1CC(SC(=NCc2ccc3c(c2)OCO3)Nc2ccccc2)C(=O)N1c1ccccc1 (stereo not drawn),-19,0,24*,-7,1,14
CCCCC(CC(O)COCC(C)C)C(=O)NN (stereo not drawn),0,-3,8,-4,0,7
O=C(O)c1cccc(N2C(=O)c3cccc4c(Cl)ccc(c34)C2=O)c1,1,-2,7,-4,2,-2
CC(C)Sc1ccccc1C(=O)Nc1ccc2c(c1)n(C)c(=O)n2C,5,-3,-11,16,6,-1
COc1ccc(CNC(=O)CNC(C)c2ccc(F)cc2)cc1 (stereo not drawn),53*,-2,-18,0,2,-2
CN(C)c1ccc(C(=O)/C=C/c2cccnc2)cc1,1,-1,0,4,1,-4
CCC(Cc1ccccc1)NC(=O)C1=C(C)C(=O)OC12CCC(C)CC2 (stereo not drawn),1,-3,-1,2,1,-4
C=CC[C@H](CC(=O)NCCO)C(=O)NCCOC(=O)[C@@H](CC=C)Cc1ccc(F)cc1,-6,0,7,15,0,-2
CN(C)c1ccc(/C=C/c2nc3ccccc3c(=O)n2-c2ccc(C(=O)O)cc2)cc1,16,26*,-18,10,55*,-10
Cc1nnc(SCC(=O)Nc2cccc(S(=O)(=O)N(C)c3ccccc3)c2)s1,25,8,-8,31*,13,-18
CCOC(=O)C1CCN(C(=O)c2ccc(OC3CCN(C(=O)COC)CC3)cc2)CC1,-5,-4,20*,-16,1,6
COc1ccc(NC(=O)c2ccc(-c3c(C)noc3C)c3ccoc23)cc1,-6,0,-4,1,12,-5
CCCCn1c(N)c(N(C)C(=O)C2CC(=O)N(Cc3ccco3)C2)c(=O)[nH]c1=O (stereo not drawn),-14,-3,4,11,1,-3
O=C(c1ccc([N+](=O)[O-])cc1)N(Cc1ccc(Cl)cc1Cl)N1C(=O)CCCC1=O,67*,-1,0,-1,1,2
O=C(CN1CCC(O)CC1)N1c2ccccc2C=Cc2ccccc21,29*,-10,-21,19,1,-33
O=C(c1[nH]c(C(F)(F)F)nc1-c1ccccc1)N1CCN(c2c(Cl)cncc2Cl)CC1,3,36*,-7,14,46*,-6
COC(=O)C1=C(C)NC2=C(C(=O)CC(C)(C)C2)C1c1ccccn1 (stereo not drawn),-9,-1,13,1,1,4
O=C(CN1CCCCC1)N1N=C(c2cccs2)CC1c1cccs1 (stereo not drawn),45*,-10,-18,38*,1,-20
CCN(CC)CCN1C(=O)C(=O)/C(=C(/O)c2c(C)[nH]c(C(=O)OC)c2C)C1c1ccccc1 (stereo not drawn),1,-2,30*,4,1,3
CC(CNC(=O)Cn1ccc(N)nc1=O)c1ccccc1 (stereo not drawn),4,-2,-2,11,-1,0
Cc1ccc(C(=O)NCc2ccco2)cc1Br,-5,-1,20*,1,1,-4
CC(C)=C(C#N)c1nc2ccccc2s1,20,18,-7,27*,21,-6
CNc1nc2cc([N+](=O)[O-])c([N+](=O)[O-])cc2nc1NC,13,11,-9,30*,18,-14
